In ChEMBL document CHEMBL4840316, “Structure-based screening for the discovery of 1,2,4-oxadiazoles as promising hits for the development of new anti-inflammatory agents interfering with eicosanoid biosynthesis pathways” (Eur J Med Chem, 2021):

Columns and labels:
[1] = biological target: T1, Prostaglandin E synthase (Homo sapiens) (UniProt O14684); assay: Inhibition of mPGES-1 obtained from IL-beta stimulated human A549 cells microsomes assessed as residual activity by measuring conversion of PGH2 to PGE2 at 10 uM by cell-free RP-HPLC method; conditions: Microsome
T1 sequence (whole entry): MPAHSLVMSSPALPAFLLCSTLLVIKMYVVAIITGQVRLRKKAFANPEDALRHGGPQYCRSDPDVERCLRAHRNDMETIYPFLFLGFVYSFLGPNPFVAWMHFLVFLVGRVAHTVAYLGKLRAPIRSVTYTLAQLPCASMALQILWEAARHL
In short: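 Microsomes from A549 cells stimulated with IL-1β (1 ng/ml) for 48 h. Diluted in 0.1 M potassium phosphate pH 7.4 with 2.5 mM glutathione. Pre-incubated 15 min on ice with compound (single 10 µM, or 0.03–10 µM for the curve) or 1% DMSO. 20 µM PGH2 added for 1 min; stopped with FeCl3/citric acid containing 11β-PGE2 standard. PGE2 measured by SPE and RP-HPLC. n = 3.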

A549 = assay: Cytotoxicity against human A549 cells assessed as cell viability at 10 uM measured after 48 hrs by MTT assay; type: cell-based; conditions: a549, 48 h
In short: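 A549 cells in DMEM + 10% FBS, 2 × 10^4 per well, seeded in triplicate. Exposed to 10 µM compound or 0.1% DMSO for 48 h at 37 °C, 5% CO2. MTT added for 1 h, formazan dissolved in DMSO, absorbance read at 570 nm. Viability given as % of vehicle, n = 3.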

[2] = biological target: T2, Polyunsaturated fatty acid 5-lipoxygenase (Homo sapiens) (UniProt P09917); assay: Inhibition of 5-LO in A23187-stimulated human intact neutrophils assessed as reduction in LTB4/5-HETE formation by measuring residual activity at 10 uM measured after 20 mins by RP-HPLC method; type: tissue-based; conditions: Neutrophil
T2 sequence (whole entry): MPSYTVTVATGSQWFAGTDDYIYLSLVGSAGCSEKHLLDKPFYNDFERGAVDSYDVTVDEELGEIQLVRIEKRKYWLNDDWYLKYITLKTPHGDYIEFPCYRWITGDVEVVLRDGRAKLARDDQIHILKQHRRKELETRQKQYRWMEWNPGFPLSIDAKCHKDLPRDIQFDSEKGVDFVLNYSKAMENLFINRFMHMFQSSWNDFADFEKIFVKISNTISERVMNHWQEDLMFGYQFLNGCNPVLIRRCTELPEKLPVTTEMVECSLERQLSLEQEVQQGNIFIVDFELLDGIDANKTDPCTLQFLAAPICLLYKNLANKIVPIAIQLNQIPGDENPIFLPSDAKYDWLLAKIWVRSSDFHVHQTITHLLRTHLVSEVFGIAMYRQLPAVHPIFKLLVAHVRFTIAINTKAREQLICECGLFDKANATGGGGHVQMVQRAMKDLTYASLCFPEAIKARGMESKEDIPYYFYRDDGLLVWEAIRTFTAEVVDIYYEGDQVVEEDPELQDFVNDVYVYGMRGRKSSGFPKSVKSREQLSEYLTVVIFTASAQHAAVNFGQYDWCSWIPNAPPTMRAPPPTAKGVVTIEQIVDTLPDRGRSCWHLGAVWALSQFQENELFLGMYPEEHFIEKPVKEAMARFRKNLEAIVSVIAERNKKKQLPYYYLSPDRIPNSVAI
In short: (§1)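 Human neutrophils at 5 × 10^6/mL in PBS with 0.1% glucose and 1 mM CaCl2. Pre-incubated with compound or 0.1% DMSO for 10 min at 37 °C. Stimulated with 2.5 µM A23187, with or without 20 µM AA, for 10 min at 37 °C. Stopped with cold methanol; PGB1 internal standard. LTB4, its trans isomers and 5-HETE quantified by SPE and RP-HPLC; % of control.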

[3] = biological target: T2, Polyunsaturated fatty acid 5-lipoxygenase (Homo sapiens); assay: Inhibition of 5-LO in A23187/AA-stimulated human intact neutrophils assessed as reduction in LTB4/5-HETE formation by measuring residual activity at 10 uM measured after 20 mins by RP-HPLC method; type: tissue-based; conditions: Neutrophil; in short: as §1
[4] = biological target: T3, Bifunctional epoxide hydrolase 2 (Homo sapiens) (UniProt P34913); assay: Inhibition of recombinant human sEH expressed in sf9 insect cells assessed as residual activity at 10 uM using PHOME as substrate preincubated for 15 mins followed by substrate addition and measured after 60 mins relative to control; conditions: time 75.0 min
T3 sequence (whole entry): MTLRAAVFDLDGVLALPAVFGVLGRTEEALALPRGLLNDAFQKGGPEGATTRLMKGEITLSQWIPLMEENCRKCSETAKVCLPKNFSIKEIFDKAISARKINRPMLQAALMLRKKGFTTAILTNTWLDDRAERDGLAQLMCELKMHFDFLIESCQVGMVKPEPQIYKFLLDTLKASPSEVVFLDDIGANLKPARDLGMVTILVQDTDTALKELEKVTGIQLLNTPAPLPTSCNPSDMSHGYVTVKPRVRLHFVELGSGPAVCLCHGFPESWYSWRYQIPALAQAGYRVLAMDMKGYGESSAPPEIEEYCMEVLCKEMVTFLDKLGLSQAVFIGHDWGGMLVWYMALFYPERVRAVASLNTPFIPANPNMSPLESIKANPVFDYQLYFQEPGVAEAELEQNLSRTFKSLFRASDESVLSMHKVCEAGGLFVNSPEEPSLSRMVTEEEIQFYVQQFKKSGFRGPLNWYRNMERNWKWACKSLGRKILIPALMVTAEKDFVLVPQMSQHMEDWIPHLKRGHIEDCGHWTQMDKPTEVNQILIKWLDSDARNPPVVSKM
In short: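 Human recombinant sEH from baculovirus-infected Sf9 cells, affinity-purified. Diluted in 25 mM Tris pH 7 with 0.1 mg/mL BSA. Pre-incubated 15 min at room temperature with 10 µM compound or 0.1% DMSO. 50 µM PHOME added, run 60 min at room temperature, stopped with ZnSO4. Fluorescence read at ex 330 / em 465 nm.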

[5] = biological target: Prostaglandin G/H synthase 1 (Ovis aries) (UniProt P05979); assay: Inhibition of ovine COX-1 assessed as residual activity at 10 uM using arachidonic acid as substrate preincubated for 5 mins by RP-HPLC method relative to control; conditions: time 10.0 min
[6] = biological target: T2, Polyunsaturated fatty acid 5-lipoxygenase (Homo sapiens); assay: Inhibition of 5-LO (unknown origin) expressed in Escherichia coli BL21 assessed as residual activity at 10 uM by RP-HPLC method relative to control
In short: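 Human recombinant 5-LO expressed in E. coli BL21 and purified on ATP-agarose. 0.5 µg enzyme in 1 mL PBS + 1 mM EDTA pre-incubated with compound or 0.1% DMSO for 10 min on ice. Reaction started with 20 µM AA and 2 mM CaCl2, run 10 min at 37 °C, stopped with ice-cold methanol. Products analysed; activity as % of control.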

Monocyte = assay: Cytotoxicity against human monocyte cells assessed as cell viability at 10 uM measured after 24 hrs by MTT assay; type: cell-based
In short: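 Human monocytes isolated from PBMC by adherence, 0.2 × 10^6 per well in buffer. Exposed to 10 µM compound or 0.5% DMSO for 24 h (37 °C, 5% CO2). MTT for 2 h, then SDS lysis (10%, pH 4.5) for 17 h. Absorbance read at 570 nm; viability as % of vehicle, n = 3.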

Chain of Prostaglandin G/H synthase 1 (Ovis aries) (P05979 whole entry, looked up): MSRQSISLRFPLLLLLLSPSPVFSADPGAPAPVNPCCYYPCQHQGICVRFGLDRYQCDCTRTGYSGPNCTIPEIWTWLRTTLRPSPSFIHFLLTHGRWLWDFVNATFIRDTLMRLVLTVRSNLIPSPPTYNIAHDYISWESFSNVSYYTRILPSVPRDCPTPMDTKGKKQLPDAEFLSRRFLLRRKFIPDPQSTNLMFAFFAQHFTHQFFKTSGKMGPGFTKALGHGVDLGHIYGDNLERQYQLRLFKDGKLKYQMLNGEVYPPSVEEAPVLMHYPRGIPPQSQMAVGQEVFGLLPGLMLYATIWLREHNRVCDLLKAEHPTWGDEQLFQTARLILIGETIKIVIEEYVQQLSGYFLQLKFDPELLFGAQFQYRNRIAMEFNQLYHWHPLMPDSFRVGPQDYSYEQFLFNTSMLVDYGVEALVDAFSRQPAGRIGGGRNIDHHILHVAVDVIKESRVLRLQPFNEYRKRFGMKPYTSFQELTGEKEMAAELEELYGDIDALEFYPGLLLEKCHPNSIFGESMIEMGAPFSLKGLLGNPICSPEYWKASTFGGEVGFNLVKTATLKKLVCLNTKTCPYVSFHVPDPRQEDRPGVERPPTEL

Row | SMILES | Activity [1] [%] | Activity (A549) | Activity [2] [%] | Activity [3] [%] | Activity [4] [%] | Activity [5] [%] | Activity [6] [%] | Activity (Monocyte)
1 | Oc1cccc(CCc2nc(-c3ccc(-c4ccsc4)cc3)no2)c1 | 76.4 | Non-Toxic | 19.9 | 14.9 | > 50 | 47.7 | 105 | Non-Toxic
2 | Oc1c(F)c(F)cc(-c2nc(-c3ccc(-c4ccsc4)cc3)no2)c1F | 25.4 | Non-Toxic | 1.7 | 18.5 | > 50 | 34.7 | 10.3 | Non-Toxic
